{"source": "paper PMC12583737", "about": "(Nature Communications, 2025)", "key": {"V5-tagged FBXO22": {"test_system": "V5-tagged FBXO22", "assay": "Cellular thermal stability shift assay", "type": "binding", "details": "lysates of HCC515 expressing V5-tagged FBXO22", "outline": "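It got 10 µM neddylation inhibitor for 10 min, then compound or DMSO for 30 min at room temperature. Aliquots were heated 3 min across 38–71 °C in 3-degree steps and cleared at 20,000 g. Soluble V5-FBXO22 was read by anti-V5 immunoblot.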"}, "[1]": {"test_system": "SMARCA2-nanoLuc and FBXO22-HaloTag", "assay": "SMARCA2/FBXO22 NanoBRET ternary complex assay in FBXO22 knockout HCC515 cells", "type": "cell-based", "details": "FBXO22 knockout HCC515, overnight, 10 µM MLN4924", "outline": "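FBXO22-knockout HCC515 cells were transiently co-transfected with SMARCA2-NanoLuc and FBXO22-HaloTag at a 1:20 ratio (FuGENE HD). They were replated next day at 25,000 per well with or without HaloTag 618 ligand and left overnight. Cells were pretreated 1 h with 10 µM MLN4924, which was kept throughout, then dosed with test compound or a control PROTAC for 24 h. Emissions at 460/618 nm were read 10 min after substrate. Ratio ×1000 gave mBU, with the no-ligand value subtracted. Mean ± sd, n = 2–6.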"}}}
{"compound": "Nc1nnc(-c2ccccc2O)cc1N1CC2CCC(C1)N2c1ccnc(F)c1", "note": "[Compound 7]", "values": [{"measurement": "thermal stability of FBXO22", "setting": "V5-tagged FBXO22", "value": "not observed"}]}
{"compound": "Cc1ncsc1-c1ccc([C@H](C)NC(=O)[C@@H]2C[C@@H](O)CN2C(=O)[C@@H](c2cc(N3CCC(CN4CCC(OC5CC(Oc6cc(N7C8CCC7CN(c7cc(-c9ccccc9O)nnc7N)C8)ccn6)C5)CC4)CC3)no2)C(C)C)cc1", "note": "(some centres unmarked) [Compound A947]", "values": [{"measurement": "BRET signal (ternary complex SMARCA2/FBXO22)", "setting": "[1]", "value": "not observed"}]}
